For test [1], the species on record is Mus musculus. Kind of test: No significant effect dose level on blood hemoglobin. Type of test: functional. The method in brief:
(§1)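 Blood hemoglobin content was measured in C57 Bl/6 ob/ob mice after 8 days of compound given by dietary admixture. The value is the highest dose (µmol/kg of diet) with no significant reduction in blood hemoglobin.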

The species entered for test [2] is Mus musculus. Kind of test: Antihyperglycemic potency dose producing approximately 25% reduction in area under glucose tolerance curve. Format: functional. Put shortly:
(§2)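 C57 Bl/6 ob/ob mice, 9–10 weeks old at purchase, 6–8 per group, kept at 26 ± 2 °C on a 12 h light/dark cycle. Compound was mixed into powdered diet, given fresh daily for 8 days. Mice were then fasted 5 h and given oral glucose 3 g/kg. Tail blood glucose was measured at 0, 45, 90 and 135 min by hexokinase/G6PDH. Read-out is % AUC reduction vs controls (trapezoid rule), Student's t-test.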

The test system of test [3] is Mus musculus. Kind of test: Percent reduction in area under glucose tolerance curve (AUC) was determined at 30 umol/kg dose of diet in mice. Format: functional. The method in brief: as §2
In test [4] the test system is Mus musculus. Kind of test: Percent reduction in area under glucose tolerance curve at 300 uM/kg dose in diet of mice. Type of test: functional. The method in brief: as §2
Test [5] has as its system Mus musculus. The test is described as follows: Percent reduction in area under glucose tolerance curve at 100 uM/kg dose in diet of mice. Format: functional. The method in brief: as §2
Test [6] is described as follows: Selectivity ratio for Antihyperglycemic potency dose and No significant effect dose. Format: functional.
Test [7] is filed under the species Mus musculus. The test is described as follows: No significant effect dose level on blood hemoglobin. Format: functional. Put shortly: as §1
Test [8] concerns Mus musculus. Kind of test: Percent reduction in area under glucose tolerance curve (AUC) was determined at 100 umol/kg dose of diet in mice; IA = No significant activity. Type of test: functional, organism-based. Put shortly: as §2
In test [9] the test system is Mus musculus. The test is described as follows: Percent reduction in area under glucose tolerance curve (AUC) was determined at 3000 umol/kg dose of diet in mice. Format: functional. The method in brief: as §2
The subject of test [10] is Mus musculus. Kind of test: Percent reduction in area under glucose tolerance curve (AUC) was determined at 3 umol/kg dose of diet in mice. Type of test: functional. Put shortly:
as §2

The subject of test [11] is Mus musculus. The test is described as follows: Percent reduction in area under glucose tolerance curve (AUC) was determined at 10 umol/kg dose of diet in mice. Format: functional. Put shortly: as §2
In test [12] the test system is Mus musculus. Kind of test: Percent reduction in area under glucose tolerance curve (AUC) was determined at 1000 umol/kg dose of diet in mice; IA = No significant activity. Type of test: functional, organism-based. Put shortly:
as §2

Test [13] deals with Mus musculus. Kind of test: Percent reduction in area under glucose10 umol/kg dose of diet in mice. Format: functional. The method in brief:
as §2

The source made the active and inactive calls. The rule behind the calls is not given here.

For `CN(CCOc1ccc(CC2SC(=O)NC2=O)cc1)c1nc2ccccc2o1` (centres undefined) [BRL-48482], the Dose in test [1] came out at 30 µM/kg; in test [2], 3 µM/kg. The Reduction in test [3] was determined as 52%; in test [4] it was 42%; in test [5] it was 57%. The Selectivity ratio in [6] is 10.
With `Cc1c(C)c2c(c(C)c1O)CCC(C)(COc1ccc(CC3SC(=O)NC3=O)cc1)O2` (centres undefined) [TROGLITAZONE], the Dose in test [7] came to 600 µM/kg; in [2], 400 µM/kg. The Reduction result in test [8] was “inactive”. The Reduction in [4] worked out at 20%; in test [9], 48%. Moreover, the Selectivity ratio in test [6] turned out to be 1.5.
For the compound `Cc1nc(N(C)CCOc2ccc(CC3SC(=O)NC3=O)cc2)sc1-c1ccccc1` (centres undefined), the figures for the Dose in test [1] and in [2] were less than 300 µM/kg and 3 µM/kg, respectively. Also, the Reduction in [10] came to 33%; in [11], 27%; in test [5] it was 39%. Besides, in [6], the Selectivity ratio was less than 100.
Regarding `O=C(NCCOc1ccc(CC2SC(=O)NC2=O)cc1)Nc1ccc(F)cc1` (centres undefined), the Reduction entry in [12] is “Not significant”.
As to `CN(CCOc1ccc(C2SC(=O)NC2=O)cc1)c1nc2ccccc2o1` (centres undefined), the Reduction result in test [12] was “inactive”.
`CN(CCOc1ccc(CC2SC(=O)NC2=O)cc1)c1ccccn1` (centres undefined) [ROSIGLITAZONE]: the values for the Dose in [1] and in test [2] were 300 µM/kg and 3 µM/kg, respectively. Besides, the Reduction in [10] stood at 17%; in test [3], 41%; in test [4] it was 61%; in test [13], 31%; in test [5], 56%. Moreover, the Selectivity ratio in test [6] worked out at 100.
With `CN(CCOc1ccc(CC2SC(=O)NC2=O)cc1)c1ncccn1` (centres undefined), the Dose in test [7] worked out at 100 µM/kg; in test [2], 10 µM/kg. Moreover, the Reduction in [10] was found to be 18%; in test [11] it was 18%; in test [5], 43%. Moreover, the Selectivity ratio in test [6] was found to be 10.

(Values after ChEMBL document CHEMBL1127785, “[[omega-(Heterocyclylamino)alkoxy]benzyl]-2,4-thiazolidinediones as potent antihyperglycemic agents” (1994).)
